pIC50: −log10 of the molar value. Converted amounts (≈) assume the structure as drawn. The source made the active and inactive calls. The rule behind the calls is not given here.
Columns and labels:
Rattus norvegicus [1] = assay: Antiinflammatory activity in Sprague-Dawley rat assessed as inhibition of LPS-induced bronchoalveolar lavage neutrophils measured as terminal lung concentration at 0.01 mg/ml, inhalation administered as nebulized suspension; type: functional
Method in brief: (§1)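 Rats were given the compound as an aqueous nebulized aerosol by nose-only inhalation 30 min before LPS challenge. Dose is expressed as mg/mL nebulizer concentration. Lung neutrophilia was the readout, and terminal lung concentration (nM) was measured. Groups held 8−10 animals per treatment.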

Rattus norvegicus [2] = assay: Antiinflammatory activity in Sprague-Dawley rat assessed as inhibition of LPS-induced bronchoalveolar lavage neutrophils measured as terminal lung concentration at 0.1 mg/ml, inhalation administered as […] treated 12 hrs before LPS; type: functional
Method in brief: (§2)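 Duration protocol: rats received a nose-only inhalation of nebulized aqueous compound solution 12 h before LPS challenge. Dose is expressed as mg/mL nebulizer concentration. Readout was LPS-induced pulmonary neutrophilia, with terminal lung concentration (nM) measured. Groups held 8−10 animals per treatment.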

[3] = Half life in rat at 1 mg/kg, it; type: ADME, organism-based; parameters: dose 1 mg/kg, route endotracheal; settings: in vivo, inhaled or intranasal
Method in brief: (§3)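 Rat pharmacokinetics were run at 1 mg/kg, given iv or by intratracheal instillation, with 2−3 animals per study.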

Rattus norvegicus [4] = assay: Antiinflammatory activity in Sprague-Dawley rat assessed as inhibition of LPS-induced bronchoalveolar lavage neutrophils measured as terminal lung concentration at 0.003 mg/ml, inhalation administered as nebulized suspension; type: functional; method in brief: as §1
[5] = Half life in rat at 1 mg/kg, iv; type: ADME, organism-based; parameters: dose 1 mg/kg, route intravenous; settings: in vivo; method in brief: as §3
[6] = Volume of distribution at steady state in rat at 1 mg/kg, iv; type: ADME, organism-based; parameters: dose 1 mg/kg, route intravenous; settings: in vivo, read-out: Vdss
Rattus norvegicus [7] = assay: Antiinflammatory activity in Sprague-Dawley rat assessed as inhibition of LPS-induced bronchoalveolar lavage neutrophils measured as terminal lung concentration at 0.03 mg/ml, inhalation administered as nebulized suspension; type: functional; method in brief: as §1
[8] = Oral bioavailability in dog; type: ADME, organism-based, Canis lupus familiaris; settings: in vivo
[9] = biological target: Voltage-gated inwardly rectifying potassium channel KCNH2 (Homo sapiens, UniProt Q12809); assay: Inhibition of human ERG
[10] = Lipophilicity, log K of the compound; type: physicochemical; settings: octanol/water
[11] = biological target: 3',5'-cyclic-AMP phosphodiesterase 4A (Homo sapiens, UniProt P27815); assay: Inhibition of human PDE4A1A using [3H]cAMP by packard topcount scintillation counting analysis
PBMC = assay: Antiinflammatory activity in human PBMC assessed as inhibition of LPS-induced TNFalpha production after 20 hrs by fluorescence linked immunosorbant assay; type: functional, cell-based
[12] = Fraction unbound in rat plasma; type: ADME, cell-free
Rattus norvegicus [13] = assay: Antiinflammatory activity in Sprague-Dawley rat assessed as inhibition of LPS-induced bronchoalveolar lavage neutrophils measured as terminal lung concentration at 0.1 mg/ml, inhalation administered as nebulized suspension; type: functional; method in brief: as §1
[14] = Intrinsic clearance in rat hepatocytes measured per 10^6 cells; type: ADME, cell-based, Hepatocyte; settings: read-out: CLH
[15] = Clearance in dog; type: ADME, organism-based, Canis lupus familiaris; settings: in vivo
Rattus norvegicus [16] = assay: Antiinflammatory activity in nasally dosed Sprague-Dawley rat assessed as inhibition of LPS-induced bronchoalveolar lavage neutrophils measured as lung deposited dose administered as […]; type: functional
Method in brief: (§4)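 ED80 was derived from the nose-only nebulized-solution dose response in rats dosed 30 min before LPS challenge, with neutrophilia as the readout. ED80 is given as nebulizer concentration, as the matching terminal total lung concentration, and as lung deposited dose estimated from measured filter sample and terminal lung levels.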

Rattus norvegicus [17] = assay: Antiinflammatory activity in Sprague-Dawley rat assessed as inhibition of LPS-induced bronchoalveolar lavage neutrophils measured as terminal lung concentration at 0.03 mg/ml, inhalation administered as […] treated 12 hrs before LPS; type: functional; method in brief: as §2
[18] = biological target: T1, 3',5'-cyclic-AMP phosphodiesterase 4B (Rattus norvegicus, UniProt P14646)
T1 sequence (P14646 whole entry): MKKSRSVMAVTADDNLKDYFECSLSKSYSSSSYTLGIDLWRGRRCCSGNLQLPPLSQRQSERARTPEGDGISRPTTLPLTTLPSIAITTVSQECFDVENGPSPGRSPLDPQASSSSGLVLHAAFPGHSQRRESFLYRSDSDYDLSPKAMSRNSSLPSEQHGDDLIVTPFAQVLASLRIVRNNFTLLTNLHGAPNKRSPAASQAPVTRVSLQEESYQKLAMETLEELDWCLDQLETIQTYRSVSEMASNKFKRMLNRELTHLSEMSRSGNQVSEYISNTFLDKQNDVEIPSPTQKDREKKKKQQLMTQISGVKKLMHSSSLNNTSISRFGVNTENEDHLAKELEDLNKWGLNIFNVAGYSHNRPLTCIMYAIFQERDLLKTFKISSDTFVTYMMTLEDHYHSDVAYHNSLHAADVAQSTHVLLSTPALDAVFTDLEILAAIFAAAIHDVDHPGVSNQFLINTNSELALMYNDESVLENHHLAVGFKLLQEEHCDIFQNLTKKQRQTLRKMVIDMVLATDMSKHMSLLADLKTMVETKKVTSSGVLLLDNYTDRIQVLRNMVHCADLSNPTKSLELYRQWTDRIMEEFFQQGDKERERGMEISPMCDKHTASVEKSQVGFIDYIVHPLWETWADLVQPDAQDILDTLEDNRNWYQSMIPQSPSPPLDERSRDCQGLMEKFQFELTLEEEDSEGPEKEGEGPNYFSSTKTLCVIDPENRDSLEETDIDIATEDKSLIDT

[19] = Half life in dog; type: ADME, organism-based, Canis lupus familiaris; settings: in vivo
[20] = Fraction unbound in human plasma; type: ADME, cell-free
[21] = Clearance in rat at 1 mg/kg, iv; type: ADME, organism-based; parameters: dose 1 mg/kg, route intravenous; settings: in vivo; method in brief: as §3
[22] = biological target: 3',5'-cyclic-AMP phosphodiesterase 4D (Homo sapiens, UniProt Q08499); assay: Inhibition of human PDE4D using [3H]cAMP by packard topcount scintillation counting analysis
[23] = Intrinsic clearance in human liver microsomes; type: ADME; settings: read-out: CLH
[24] = biological target: T2, 3',5'-cyclic-AMP phosphodiesterase 4B (Homo sapiens, UniProt Q07343); assay: Inhibition of human recombinant PDE4B using [3H]cAMP by packard topcount scintillation counting analysis
[25] = Volume of distribution at steady state in dog; type: ADME, organism-based, Canis lupus familiaris; settings: in vivo, read-out: Vdss
Rattus norvegicus [26] = assay: Antiinflammatory activity in Sprague-Dawley rat assessed as inhibition of LPS-induced bronchoalveolar lavage neutrophils measured as terminal lung concentration at 0.3 mg/ml, inhalation administered as nebulized suspension treated 12 hrs before LPS; type: functional; settings: in the assay text read “nebulized solution” for “nebulized suspension”; method in brief: as §2
Rattus norvegicus [27] = assay: Antiinflammatory activity in nasally dosed Sprague-Dawley rat assessed as inhibition of LPS-induced bronchoalveolar lavage neutrophils measured as lung concentration administered as […]; type: functional; method in brief: as §4
[28] = Lipophilicity, log D of the compound; type: physicochemical; settings: octanol/water
[29] = biological target: T2, 3',5'-cyclic-AMP phosphodiesterase 4B; assay: Inhibition of human recombinant PDE4B at high-affinity rolipram binding site
Rattus norvegicus [30] = assay: Antiinflammatory activity in nasally dosed Sprague-Dawley rat assessed as inhibition of LPS-induced bronchoalveolar lavage neutrophils measured as nebulizer concentration administered as […]; type: functional; method in brief: as §4
Rattus norvegicus [31] = assay: Apparent volume of distribution in rat at 1 mg/kg, iv; type: ADME, organism-based; parameters: dose 1 mg/kg, route intravenous; settings: in vivo; method in brief: as §3
Blood [32] = assay: Antiinflammatory activity in human whole blood assessed as inhibition of LPS-induced TNFalpha production after 20 hrs by ELISA; type: functional, tissue-based
[33] = Apparent volume of distribution in dog; type: ADME, organism-based, Canis lupus familiaris; settings: in vivo, read-out: Vz/F
Rattus norvegicus [34] = assay: Antiinflammatory activity in Sprague-Dawley rat assessed as inhibition of LPS-induced bronchoalveolar lavage neutrophils at 0.01 mg/ml, inhalation administered as nebulized suspension; type: functional; method in brief: as §1
Rattus norvegicus [35] = assay: Antiinflammatory activity in Sprague-Dawley rat assessed as inhibition of LPS-induced bronchoalveolar lavage neutrophils measured as LPS duration at 0.1 mg/ml, inhalation administered as nebulized suspension; type: functional, organism-based; method in brief: as §2
Rattus norvegicus [36] = assay: Antiinflammatory activity in Sprague-Dawley rat assessed as inhibition of LPS-induced bronchoalveolar lavage neutrophils at 0.1 mg/ml, inhalation administered as nebulized suspension; type: functional, organism-based; method in brief: as §1
[37] = Oral bioavailability in rat at 1 mg/kg; type: ADME, organism-based; settings: in vivo
Blood [38] = assay: tissue or blood; settings: Rattus norvegicus, 20 h, read-out: pIC50 (converted)
[39] = Aqueous solubility of the compound at pH 7.4; type: physicochemical; settings: aqueous medium
Rattus norvegicus [40] = assay: Antiinflammatory activity in Sprague-Dawley rat assessed as inhibition of LPS-induced bronchoalveolar lavage neutrophils at 0.03 mg/ml, inhalation administered as nebulized suspension; type: functional, organism-based; method in brief: as §1

Voltage-gated inwardly rectifying potassium channel KCNH2, sequence (Q12809 whole entry): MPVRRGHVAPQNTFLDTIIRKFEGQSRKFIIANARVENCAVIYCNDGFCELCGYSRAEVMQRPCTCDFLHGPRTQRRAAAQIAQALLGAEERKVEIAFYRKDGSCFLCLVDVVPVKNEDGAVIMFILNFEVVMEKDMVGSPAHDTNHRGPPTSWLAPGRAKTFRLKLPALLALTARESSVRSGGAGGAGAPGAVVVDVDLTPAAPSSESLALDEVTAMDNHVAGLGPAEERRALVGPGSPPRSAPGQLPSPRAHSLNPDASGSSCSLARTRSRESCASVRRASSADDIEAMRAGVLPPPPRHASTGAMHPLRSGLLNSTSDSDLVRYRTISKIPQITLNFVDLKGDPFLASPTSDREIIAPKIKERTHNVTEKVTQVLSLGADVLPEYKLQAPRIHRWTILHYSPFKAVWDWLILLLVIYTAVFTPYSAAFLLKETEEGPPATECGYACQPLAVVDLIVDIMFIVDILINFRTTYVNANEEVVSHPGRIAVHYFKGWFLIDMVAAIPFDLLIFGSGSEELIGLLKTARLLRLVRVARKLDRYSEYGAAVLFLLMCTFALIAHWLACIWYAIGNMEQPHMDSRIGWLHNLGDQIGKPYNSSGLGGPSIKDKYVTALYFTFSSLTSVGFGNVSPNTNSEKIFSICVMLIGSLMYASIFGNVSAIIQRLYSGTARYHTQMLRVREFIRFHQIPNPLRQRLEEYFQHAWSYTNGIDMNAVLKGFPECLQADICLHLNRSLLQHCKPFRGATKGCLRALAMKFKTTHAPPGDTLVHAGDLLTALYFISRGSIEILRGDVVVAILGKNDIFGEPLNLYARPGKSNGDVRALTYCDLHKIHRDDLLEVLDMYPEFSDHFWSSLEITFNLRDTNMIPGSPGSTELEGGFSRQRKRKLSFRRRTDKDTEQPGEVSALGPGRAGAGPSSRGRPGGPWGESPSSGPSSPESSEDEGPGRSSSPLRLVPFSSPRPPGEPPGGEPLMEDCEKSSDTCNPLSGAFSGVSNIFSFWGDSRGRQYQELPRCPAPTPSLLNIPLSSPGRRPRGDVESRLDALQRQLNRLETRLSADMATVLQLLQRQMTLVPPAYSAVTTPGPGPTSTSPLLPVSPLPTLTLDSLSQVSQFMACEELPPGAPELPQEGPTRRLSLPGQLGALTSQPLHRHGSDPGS
3',5'-cyclic-AMP phosphodiesterase 4A, sequence (P27815 whole entry): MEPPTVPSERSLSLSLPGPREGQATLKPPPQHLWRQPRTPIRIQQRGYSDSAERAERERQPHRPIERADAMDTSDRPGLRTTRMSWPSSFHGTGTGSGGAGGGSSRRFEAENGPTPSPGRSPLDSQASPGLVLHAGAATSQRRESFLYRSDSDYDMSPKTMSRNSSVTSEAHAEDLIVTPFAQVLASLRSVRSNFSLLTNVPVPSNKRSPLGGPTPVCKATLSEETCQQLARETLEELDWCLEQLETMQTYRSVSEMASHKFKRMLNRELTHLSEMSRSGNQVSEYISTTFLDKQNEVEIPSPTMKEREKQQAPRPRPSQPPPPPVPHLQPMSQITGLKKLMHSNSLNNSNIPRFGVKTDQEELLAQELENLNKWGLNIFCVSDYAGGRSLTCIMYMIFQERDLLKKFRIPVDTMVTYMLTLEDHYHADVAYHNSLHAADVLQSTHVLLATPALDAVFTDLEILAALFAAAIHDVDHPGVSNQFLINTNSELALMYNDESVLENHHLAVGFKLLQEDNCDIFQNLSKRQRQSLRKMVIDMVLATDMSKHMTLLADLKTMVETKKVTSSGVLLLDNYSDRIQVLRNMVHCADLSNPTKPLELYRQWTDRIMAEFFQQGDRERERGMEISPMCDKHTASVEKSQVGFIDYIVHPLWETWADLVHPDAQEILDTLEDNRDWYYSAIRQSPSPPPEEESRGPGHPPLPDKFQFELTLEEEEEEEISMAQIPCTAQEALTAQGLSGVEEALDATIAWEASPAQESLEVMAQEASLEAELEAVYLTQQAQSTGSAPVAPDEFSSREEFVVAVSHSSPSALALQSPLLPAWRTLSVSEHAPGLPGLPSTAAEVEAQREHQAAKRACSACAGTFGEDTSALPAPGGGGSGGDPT
T2 sequence (Q07343 whole entry): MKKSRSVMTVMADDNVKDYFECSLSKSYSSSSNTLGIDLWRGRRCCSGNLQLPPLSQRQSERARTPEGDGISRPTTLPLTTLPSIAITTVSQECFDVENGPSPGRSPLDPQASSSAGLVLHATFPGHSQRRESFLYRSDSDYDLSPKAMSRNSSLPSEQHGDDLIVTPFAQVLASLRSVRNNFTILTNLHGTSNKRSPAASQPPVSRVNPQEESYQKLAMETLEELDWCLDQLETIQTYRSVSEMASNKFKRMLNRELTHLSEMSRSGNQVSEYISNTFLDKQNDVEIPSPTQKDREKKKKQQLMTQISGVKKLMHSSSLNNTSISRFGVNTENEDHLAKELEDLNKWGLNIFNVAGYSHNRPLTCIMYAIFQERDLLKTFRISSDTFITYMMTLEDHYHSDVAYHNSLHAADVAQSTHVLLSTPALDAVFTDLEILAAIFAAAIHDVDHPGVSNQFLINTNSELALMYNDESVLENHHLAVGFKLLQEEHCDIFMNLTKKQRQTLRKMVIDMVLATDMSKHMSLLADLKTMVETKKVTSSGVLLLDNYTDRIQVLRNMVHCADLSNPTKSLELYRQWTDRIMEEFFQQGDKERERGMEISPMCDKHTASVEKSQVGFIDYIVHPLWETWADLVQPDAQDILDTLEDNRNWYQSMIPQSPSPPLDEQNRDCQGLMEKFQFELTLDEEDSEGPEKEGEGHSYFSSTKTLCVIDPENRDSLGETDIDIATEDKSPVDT
3',5'-cyclic-AMP phosphodiesterase 4D, sequence (Q08499 whole entry): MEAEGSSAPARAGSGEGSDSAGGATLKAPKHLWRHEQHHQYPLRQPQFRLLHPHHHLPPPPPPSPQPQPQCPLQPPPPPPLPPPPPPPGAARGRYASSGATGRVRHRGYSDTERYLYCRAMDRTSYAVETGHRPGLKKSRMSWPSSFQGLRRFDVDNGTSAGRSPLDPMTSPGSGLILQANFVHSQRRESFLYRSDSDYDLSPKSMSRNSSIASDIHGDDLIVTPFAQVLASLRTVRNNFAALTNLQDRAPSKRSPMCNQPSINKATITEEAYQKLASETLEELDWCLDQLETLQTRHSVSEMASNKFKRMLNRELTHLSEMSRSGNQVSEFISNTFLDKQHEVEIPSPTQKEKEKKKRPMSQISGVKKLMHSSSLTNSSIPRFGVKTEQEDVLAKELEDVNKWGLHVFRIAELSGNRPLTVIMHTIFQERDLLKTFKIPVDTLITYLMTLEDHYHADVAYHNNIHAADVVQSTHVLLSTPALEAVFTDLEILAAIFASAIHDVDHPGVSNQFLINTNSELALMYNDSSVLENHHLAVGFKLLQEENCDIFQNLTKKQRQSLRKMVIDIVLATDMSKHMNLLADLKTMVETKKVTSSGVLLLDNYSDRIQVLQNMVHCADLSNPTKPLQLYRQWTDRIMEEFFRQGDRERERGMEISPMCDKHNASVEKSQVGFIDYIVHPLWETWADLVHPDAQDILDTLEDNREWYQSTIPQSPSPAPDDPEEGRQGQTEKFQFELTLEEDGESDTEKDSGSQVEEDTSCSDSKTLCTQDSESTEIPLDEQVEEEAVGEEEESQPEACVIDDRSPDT

| half-life [3] [h] | half-life [5] [h] | Vd [6] [L/kg] | bioavailability [8] [%] | log K [10] | pIC50 [11] | fraction unbound [12] | hepatocyte CLint [14] [µL/min/1e6 cells] | clearance [15] [mL/min/kg] | pIC50 [18] | half-life [19] [h] | SMILES | Activity (Rattus norvegicus [1]) [nM] | Activity (Rattus norvegicus [2]) [nM] | Activity (Rattus norvegicus [4]) [nM] | Activity (Rattus norvegicus [7]) [nM] | pIC50 [9] | pIC50 (PBMC) | Activity (Rattus norvegicus [13]) [nM] | ED80 (Rattus norvegicus [16]) [µg/kg] | Activity (Rattus norvegicus [17]) [nM] | further results |
| --- | --- | --- | --- | --- | --- | --- | --- | --- | --- | --- | --- | --- | --- | --- | --- | --- | --- | --- | --- | --- | --- |
| 8 | 7 | 18 | 16 | 1.32 | > 8.00 | 0.23 | 10 | 34 | 10.70 | 15 | Cc1csc(C(=O)N[C@H]2CC[C@@H](NC(=O)c3cc(F)cnc3Oc3cccc(-c4ccc(CN5C[C@@H](C)N[C@@H](C)C5)cc4CN4CCOCC4)c3)CC2)n1 | 12 | 22 | 2 | 30 | 4.70 | 10.70 | 90 | 0.2 | 7 | fraction unbound [20]: 0.045; clearance [21]: 44 mL/min/kg; pIC50 [22]: 10.70; microsomal CLint [23]: > 150 µL/min/mg; pIC50 [24]: 10.60; Vd [25]: 26 L/kg; Activity (Rattus norvegicus [26]): 57 nM; ED80 (Rattus norvegicus [27]): 23 nM; logD [28]: 1.9; pIC50 [29]: > 8.00; ED80 (Rattus norvegicus [30]): 20 µg/mL (≈ 26.5 µM); Vz/F (Rattus norvegicus [31]): 27 L/kg; pIC50 (Blood [32]): 9.50; Vd/F [33]: 44 L/kg |
| 9 | 7 | 16 | 6 | 1.88 | > 8.00 | 0.083 | 13 | 19 | 10.60 | 15 | Cc1ccc(O)c(C(=O)N[C@H]2CC[C@@H](NC(=O)c3cc(F)cnc3Oc3cccc(-c4ccc(CN5C[C@@H](C)N[C@@H](C)C5)cc4CN4CCOCC4)c3)CC2)c1 | 26 | 14 | 9 | 88 | 5.20 | 10.40 | 123 | 0.6 | 5 | inhibition (Rattus norvegicus [34]): Active; inhibition (Rattus norvegicus [35]): Active; fraction unbound [20]: 0.013; inhibition (Rattus norvegicus [36]): Active; clearance [21]: 50 mL/min/kg; microsomal CLint [23]: 78 µL/min/mg; bioavailability [37]: < 16%; Vd [25]: 13 L/kg; Activity (Rattus norvegicus [26]): 33 nM; ED80 (Rattus norvegicus [27]): 78 nM; logD [28]: 2.8; IC50 (Blood [38]): 0.501 nM; solubility [39]: 213 µM (≈ 163 µg/mL); ED80 (Rattus norvegicus [30]): 60 µg/mL (≈ 78.4 µM); inhibition (Rattus norvegicus [40]): Active; Vz/F (Rattus norvegicus [31]): 30 L/kg; pIC50 (Blood [32]): 7.90; Vd/F [33]: 25 L/kg |

— ChEMBL document CHEMBL3286180, “Efficacious inhaled PDE4 inhibitors with low emetic potential and long duration of action for the treatment of COPD” (J Med Chem, 2014)
